Test results: ChEMBL document CHEMBL3286351, “Antibacterial evaluation of structurally amphipathic, membrane active small cationic peptidomimetics: synthesized by incorporating 3-amino benzoic acid as peptidomimetic element” (Eur J Med Chem, 2014)
In brackets after ≈: the same amount, converted by molar mass. Where a SMILES comes first, the peptide text is derived from it. [ ]: non-standard residue; d: D form. 3Abz = Nc1cccc(C(=O)O)c1; Orn = NCCC[CH](N)C(=O)O

What was measured:
Escherichia coli = test: Antibacterial activity against Escherichia coli MTCC 723 assessed as growth inhibition after 18 hrs by CLSI microdilution broth assay; format: functional; conditions: MTCC 723, 18 h
Staphylococcus aureus [1] = test: Antibacterial activity against Staphylococcus aureus MTCC 3160 assessed as growth inhibition after 18 hrs by CLSI microdilution broth assay; format: functional; conditions: MTCC 3160, 18 h
[2] = system: Staphylococcus epidermidis; test: Antibacterial activity against methicillin-resistant Staphylococcus epidermidis ATCC 51625 assessed as growth inhibition after 18 hrs by CLSI microdilution broth assay; format: functional; conditions: ATCC 51625, 18 h
Outline: (§1)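 Modified CLSI broth microdilution in Mueller-Hinton broth. Wells held 90 µL of about 2 × 10^5 CFU/mL inoculum plus 10 µL of serially diluted peptidomimetic, range 0.7-100 µg/mL. Plates were incubated overnight with agitation at 37 °C and absorbance read at 600 nm after 18 h. Controls: inoculum without compound, and uninoculated broth. Run in triplicate.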

Staphylococcus aureus [3] = test: Antibacterial activity against methicillin-resistant Staphylococcus aureus ATCC BAA-1720 assessed as growth inhibition after 18 hrs by CLSI microdilution broth assay; format: functional; conditions: ATCC BAA-1720, 18 h; outline: as §1
[4] = Induction of hemolysis in human RBC assessed as hemoglobin release after 1 hr by microtiter plate reader analysis; format: cell-based, Erythrocyte; conditions: for HC10: erythrocyte, 1 h; for HC50 at 1 h: red blood cells
Outline: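 Freshly isolated human RBCs washed three times in PBS (35 mM phosphate, 150 mM NaCl, pH 7.2) and used as a 4% (v/v) suspension. Mixed 1:1 with twofold serial dilutions of compound, incubated 1 h at 37 °C without agitation, then centrifuged. Supernatant A540 read. PBS defined 0% and 1% Triton X-100 defined 100% lysis; HC50 and HC10 derived.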

[5] = Retention time of the compound by HPLC analysis; format: physicochemical
Outline: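 Analytical RP-HPLC on a C18 column (5 µm, 4.6 × 250 mm) at room temperature. Run a linear gradient of 0.5-60% acetonitrile containing 0.05% TFA against water containing 0.05% TFA at 0.5 mL/min.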

[6] = Selectivity ratio of HC50 for hemolysis in human RBC to MIC for Staphylococcus aureus
Pseudomonas aeruginosa = test: Antibacterial activity against Pseudomonas aeruginosa MTCC 2295 assessed as growth inhibition after 18 hrs by CLSI microdilution broth assay; format: functional; conditions: MTCC 2295, 18 h
Bacillus subtilis = test: Antibacterial activity against Bacillus subtilis MTCC 2763 assessed as growth inhibition after 18 hrs by CLSI microdilution broth assay; format: functional; conditions: MTCC 2763, 18 h

Row | Structure (SMILES) | MIC (Escherichia coli) [µg/mL] | MIC (Staphylococcus aureus [1]) [µg/mL] | MIC [2] [µg/mL] | MIC (Staphylococcus aureus [3]) [µg/mL] | HC10 [4] [µg/mL] | HC50 at 1 h [4] [µg/mL] | Retention_time [5] [min] | Selectivity ratio [6] | MIC (Pseudomonas aeruginosa) [µg/mL] | MIC (Bacillus subtilis) [µg/mL]
1 | N=C(N)NCCCC(N)C(=O)NC(Cc1c[nH]c2ccccc12)C(=O)NC(Cc1c[nH]c2ccccc12)C(=O)Nc1cccc(C(=O)NC(CCCNC(=N)N)C(=O)NC(CCCNC(=N)N)C(N)=O)c1 (centres undefined) (H-RWW[3Abz]RR-NH2; configuration not given here) | 70 (≈ 71.6 µM) | 25 (≈ 25.6 µM) | 25 (≈ 25.6 µM) | 25 (≈ 25.6 µM) | 255 | 420 | 26.96 | 16.8 | 75 (≈ 76.8 µM) | 75 (≈ 76.8 µM)
2 | N=C(N)NCCCC(N)C(=O)NC(CCCNC(=N)N)C(=O)NC(Cc1c[nH]c2ccccc12)C(=O)Nc1cccc(C(=O)NC(Cc2c[nH]c3ccccc23)C(=O)NC(CCCNC(=N)N)C(N)=O)c1 (centres undefined) (H-RRW[3Abz]WR-NH2; configuration not given here) | 17.5 (≈ 17.9 µM) | 6.25 (≈ 6.4 µM) | 6.25 (≈ 6.4 µM) | 5 (≈ 5.12 µM) | 100 | 355 | 27.402 | 56.8 | 25 (≈ 25.6 µM) | 25 (≈ 25.6 µM)
3 | N=C(N)NCCCC(NC(=O)c1cccc(NC(=O)C(Cc2c[nH]c3ccccc23)NC(=O)C(N)Cc2c[nH]c3ccccc23)c1)C(N)=O (centres undefined) (H-WW[3Abz]R-NH2; configuration not given here) | 150 (≈ 226 µM) | 120 (≈ 181 µM) | > 200 | 200 (≈ 301 µM) | 100 | 240 | 28.661 | 2 | 170 (≈ 256 µM) | 150 (≈ 226 µM)
4 | N=C(N)NCCCC(NC(=O)C(CCCNC(=N)N)NC(=O)c1cccc(NC(=O)C(Cc2c[nH]c3ccccc23)NC(=O)C(N)Cc2c[nH]c3ccccc23)c1)C(N)=O (centres undefined) (H-WW[3Abz]RR-NH2; configuration not given here) | 120 (≈ 146 µM) | 50 (≈ 60.9 µM) | 75 (≈ 91.4 µM) | 50 (≈ 60.9 µM) | 150 | 400 | 25.377 | 8 | 125 (≈ 152 µM) | 70 (≈ 85.3 µM)
5 | N=C(N)NCCCC(NC(=O)c1cccc(NC(=O)C(CCCNC(=N)N)NC(=O)C(N)Cc2c[nH]c3ccccc23)c1)C(N)=O (centres undefined) (H-WR[3Abz]R-NH2; configuration not given here) | 200 (≈ 315 µM) | 150 (≈ 236 µM) | 200 (≈ 315 µM) | 150 (≈ 236 µM) | 300 | > 500 | 24.184 | > 3.3 | > 200 | 200 (≈ 315 µM)
6 | NCCCC(NC(=O)C(Cc1c[nH]c2ccccc12)NC(=O)c1cccc(NC(=O)C(CCCN)NC(=O)C(CCCN)NC(=O)C(N)Cc2c[nH]c3ccccc23)c1)C(N)=O (centres undefined) (H-W[Orn][Orn][3Abz]W[Orn]-NH2; configuration not given here) | 75 (≈ 88.1 µM) | 40 (≈ 47 µM) | 40 (≈ 47 µM) | 50 (≈ 58.8 µM) | 170 | 500 | 24.193 | 12.5 | 100 (≈ 118 µM) | 75 (≈ 88.1 µM)
7 | N=C(N)NCCCC(N)C(=O)NC(CCCNC(=N)N)C(=O)NC(Cc1c[nH]c2ccccc12)C(=O)NC(Cc1c[nH]c2ccccc12)C(=O)NC(CCCNC(=N)N)C(N)=O (centres undefined) (H-RRWWR-NH2; configuration not given here) | 75 (≈ 87.4 µM) | 25 (≈ 29.1 µM) | 20 (≈ 23.3 µM) | 25 (≈ 29.1 µM) | 90 | 240 | 29.606 | 9.6 | 100 (≈ 117 µM) | 70 (≈ 81.6 µM)
8 | N=C(N)NCCCC(NC(=O)C(Cc1c[nH]c2ccccc12)NC(=O)c1cccc(NC(=O)C(CCCNC(=N)N)NC(=O)C(CCCNC(=N)N)NC(=O)C(N)Cc2c[nH]c3ccccc23)c1)C(N)=O (centres undefined) (H-WRR[3Abz]WR-NH2; configuration not given here) | 50 (≈ 51.2 µM) | 15 (≈ 15.4 µM) | 10 (≈ 10.2 µM) | 12.5 (≈ 12.8 µM) | 190 | 380 | 27.66 | 25.3 | 50 (≈ 51.2 µM) | 70 (≈ 71.6 µM)
9 | NCCCC(NC(=O)C(CCCN)NC(=O)c1cccc(NC(=O)C(Cc2c[nH]c3ccccc23)NC(=O)C(CCCN)NC(=O)C(N)Cc2c[nH]c3ccccc23)c1)C(N)=O (centres undefined) (H-W[Orn]W[3Abz][Orn][Orn]-NH2; configuration not given here) | 70 (≈ 82.3 µM) | 25 (≈ 29.4 µM) | 20 (≈ 23.5 µM) | 25 (≈ 29.4 µM) | 175 | 450 | 24.782 | 18 | 75 (≈ 88.1 µM) | 40 (≈ 47 µM)
10 | N=C(N)NCCCC(NC(=O)C(Cc1c[nH]c2ccccc12)NC(=O)c1cccc(NC(=O)C(CCCNC(=N)N)NC(=O)C(N)Cc2c[nH]c3ccccc23)c1)C(N)=O (centres undefined) (H-WR[3Abz]WR-NH2; configuration not given here) | 150 (≈ 183 µM) | 60 (≈ 73.1 µM) | 75 (≈ 91.4 µM) | 50 (≈ 60.9 µM) | 220 | 400 | 24.982 | 6.66 | 120 (≈ 146 µM) | 75 (≈ 91.4 µM)
11 | N=C(N)NCCCC(NC(=O)C(CCCNC(=N)N)NC(=O)c1cccc(NC(=O)C(CCCNC(=N)N)NC(=O)C(N)Cc2c[nH]c3ccccc23)c1)C(N)=O (centres undefined) (H-WR[3Abz]RR-NH2; configuration not given here) | > 200 | 100 (≈ 126 µM) | 100 (≈ 126 µM) | 120 (≈ 152 µM) | 325 | > 500 | 22.64 | > 5 | > 200 | 170 (≈ 215 µM)
12 | N=C(N)NCCCC(NC(=O)c1cccc(NC(=O)C(N)Cc2c[nH]c3ccccc23)c1)C(N)=O (centres undefined) | > 200 | > 200 | > 200 | > 200 | 400 | > 500 | 26.553 |  | > 200 | > 200
13 | NCCCC(N)C(=O)NC(CCCN)C(=O)NC(Cc1ccccc1)C(=O)Nc1cccc(C(=O)NC(Cc2ccccc2)C(=O)NC(CCCN)C(N)=O)c1 (centres undefined) (H-[Orn][Orn]F[3Abz]F[Orn]-NH2; configuration not given here) | > 200 | > 200 | > 200 | > 200 | 210 | 490 | 23.313 |  | > 200 | > 200
14 | CN[C@H](CC(C)C)C(=O)N[C@H]1C(=O)N[C@@H](CC(N)=O)C(=O)N[C@H]2C(=O)N[C@H]3C(=O)N[C@H](C(=O)N[C@H](C(=O)O)c4cc(O)cc(O)c4-c4cc3ccc4O)[C@H](O)c3ccc(c(Cl)c3)Oc3cc2cc(c3O[C@@H]2O[C@H](CO)[C@@H](O)[C@H](O)[C@H]2O[C@H]2C[C@](C)(N)[C@H](O)[C@H](C)O2)Oc2ccc(cc2Cl)[C@H]1O [VANCOMYCIN] |  |  |  | 1.5 (≈ 1.04 µM) |  |  |  |  |  | 
